21 compounds from ChEMBL document CHEMBL2021899, “Anti-AIDS agents 89. Identification of DCX derivatives as anti-HIV and chemosensitizing dual function agents to overcome P-gp-mediated drug resistance for AIDS therapy” (Bioorg Med Chem Lett, 2012) can be followed below.

SMILES strings stand for the structures. Bounds are passed on as bounds.

The test system of data set [1] is KB. Briefly: Reversal of p-glycoprotein-mediated multidrug resistance in human vincristine-resistance KB cells assessed as potentiation of vincristine-induced cytotoxicity at 4 uM after 48 hrs by SRB assay. Format: cell-based. An outline of the steps: (§1)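 Vincristine-resistant, P-gp over-expressing KB-vin cells were exposed to vincristine alone or with co-treatment by the test agent, with verapamil as positive control. Vincristine GI50 was read by SRB assay. Fold value = GI50 (vincristine alone) / GI50 (vincristine + test agent). At least three independent experiments.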
A general note: Sulforhodamine B stains cellular protein and so reports cell mass.

The nature of data set [2]: Cytotoxicity against human TZM-bl cells after 48 hrs by CytoTox-GloTM assay. The class given is cell-based.
Data set [3] relates to Human immunodeficiency virus. In words: Antiviral activity against HIV/NL4-3 infected in human TZM-bl cells assessed as inhibition of viral replication after 48 hrs by luciferase reporter gene assay. The class given is functional, organism-based. The following applies: Human immunodeficiency virus 1, NL4-3, TZM-bl. (Reporter assays use an easily measured gene product as a stand-in for the process of interest.)

In data set [4] the test system is KB. Briefly: Cytotoxicity against human KB cells at 4 uM after 48 hrs by SRB assay. Format: functional.
The test system of data set [5] is KB. In words: Ratio of GI50 for human vincristine-resistance KB cells to GI50 for wild type human KB cells. The class given is functional.
Data set [6] has as its system KB. Briefly: Reversal of p-glycoprotein-mediated multidrug resistance in human vincristine-resistance KB cells assessed as potentiation of vincristine-induced cytotoxicity at 4 uM after 48 hrs by SRB assay relative to verapamil. The class given is cell-based. An outline of the steps: as §1
For data set [7], the target named is ATP-dependent translocase ABCB1 (Homo sapiens, UniProt P08183). In words: Inhibition of p-glycoprotein-mediated doxorubicin efflux in human KB cells assessed as doxorubicin accumulation preincubated for 1 hr prior doxorubicin addition measured after 3 hrs by fluorometric assay. The class given is cell-based. An outline of the steps: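 KB-vin cells were seeded at 5 × 10³ per well and grown 72 h at 37 °C in 5% CO2, then washed. They were pretreated with sample or vehicle for 1 h, then doxorubicin was added to 10 final and incubated 3 h. Cells were washed in ice-cold PBS and lysed in 1% SDS/PBS; fluorescence was read at Ex 488/Em 580 nm. Value = fluorescence with compound / without, after control subtraction. Verapamil served as positive control.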
ATP-dependent translocase ABCB1, sequence (P08183 whole entry): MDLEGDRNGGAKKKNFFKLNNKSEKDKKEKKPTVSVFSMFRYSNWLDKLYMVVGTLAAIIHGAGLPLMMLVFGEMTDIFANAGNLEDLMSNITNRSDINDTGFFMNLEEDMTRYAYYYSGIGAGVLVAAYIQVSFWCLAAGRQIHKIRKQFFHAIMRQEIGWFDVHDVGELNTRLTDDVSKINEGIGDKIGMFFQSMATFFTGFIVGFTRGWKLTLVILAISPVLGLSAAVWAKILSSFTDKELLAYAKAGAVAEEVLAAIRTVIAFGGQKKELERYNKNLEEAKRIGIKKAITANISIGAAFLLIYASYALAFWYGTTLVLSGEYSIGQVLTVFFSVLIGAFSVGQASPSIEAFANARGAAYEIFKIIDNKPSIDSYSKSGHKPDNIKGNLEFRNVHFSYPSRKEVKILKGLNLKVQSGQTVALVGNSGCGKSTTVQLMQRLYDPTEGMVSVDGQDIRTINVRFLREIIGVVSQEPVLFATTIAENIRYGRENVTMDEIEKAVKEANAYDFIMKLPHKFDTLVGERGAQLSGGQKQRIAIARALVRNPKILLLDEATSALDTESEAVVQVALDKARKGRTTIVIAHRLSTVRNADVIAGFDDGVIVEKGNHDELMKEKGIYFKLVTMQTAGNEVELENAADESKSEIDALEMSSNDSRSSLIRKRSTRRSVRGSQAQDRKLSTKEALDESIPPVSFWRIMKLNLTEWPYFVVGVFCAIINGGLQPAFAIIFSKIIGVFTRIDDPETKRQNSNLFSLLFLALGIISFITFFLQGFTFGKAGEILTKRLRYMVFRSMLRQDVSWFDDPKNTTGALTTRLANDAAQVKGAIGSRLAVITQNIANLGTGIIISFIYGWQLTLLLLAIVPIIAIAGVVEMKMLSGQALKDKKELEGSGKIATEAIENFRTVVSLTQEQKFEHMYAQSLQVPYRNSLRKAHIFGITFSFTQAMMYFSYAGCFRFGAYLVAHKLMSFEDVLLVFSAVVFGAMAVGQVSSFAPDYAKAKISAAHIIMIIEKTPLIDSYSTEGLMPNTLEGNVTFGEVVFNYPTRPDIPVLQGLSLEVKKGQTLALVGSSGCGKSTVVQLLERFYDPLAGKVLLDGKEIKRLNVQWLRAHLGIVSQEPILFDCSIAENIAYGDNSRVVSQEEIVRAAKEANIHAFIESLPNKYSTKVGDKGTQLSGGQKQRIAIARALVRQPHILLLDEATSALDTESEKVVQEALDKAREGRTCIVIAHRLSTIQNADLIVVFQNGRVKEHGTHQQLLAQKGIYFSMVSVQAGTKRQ

On to `Cc1cc(=O)c2ccc3c(c2o1)[C@@H](OC(=O)[C@@]12CCC(C)(C(=O)O1)C2(C)C)[C@@H](OC(=O)[C@@]12CCC(C)(C(=O)O1)C2(C)C)C(C)(C)O3`, for which the fold change (FC) in data set [1] was 88. The IC50 in data set [2] was over 10000 nM. Moreover, the EC50 in data set [3] is 100 nM.

Turning to `CC1(C)Oc2cc(O)c3c(=O)c4ccccc4oc3c2[C@@H](OC(=O)[C@@]23CCC(C)(C(=O)O2)C3(C)C)[C@H]1OC(=O)[C@@]12CCC(C)(C(=O)O1)C2(C)C`, the fold change (FC) in data set [1] was under 24. The IC50 in data set [2] was over 10000 nM.

The compound `CC[C@]1(O)C[C@H]2CN(CCc3c([nH]c4ccccc34)[C@@](C(=O)OC)(c3cc4c(cc3OC)N(C=O)[C@H]3[C@@](O)(C(=O)OC)[C@H](OC(C)=O)[C@]5(CC)C=CCN6CC[C@]43[C@@H]65)C2)C1` [VINCRISTINE] showed a GI50 in data set [4] of 2 nM. Also, the RatioGI50 in data set [5] is on record as 1320.

On to `COc1ccc2oc3c4c(cc(OC)c3c(=O)c2c1)OC(C)(C)[C@H](OC(=O)[C@@]12CCC(C)(C(=O)O1)C2(C)C)[C@@H]4OC(=O)[C@@]12CCC(C)(C(=O)O1)C2(C)C`, for which the fold change (FC) in data set [1] stood at 343. This compound also came in with an IC50 in data set [2] of over 10000 nM. In addition, in data set [3], the EC50 turned out to be 121 nM.

As to `COc1cc2c(c3oc4ccc(C)cc4c(=O)c13)[C@@H](OC(=O)[C@@]13CCC(C)(C(=O)O1)C3(C)C)[C@@H](OC(=O)[C@@]13CCC(C)(C(=O)O1)C3(C)C)C(C)(C)O2`, in data set [1], the fold change (FC) amounted to 388. The IC50 in data set [2] was over 10000 nM. Besides, the EC50 in data set [3] was 65 nM.

For the compound `COc1cc2c(c3oc4cccc(C)c4c(=O)c13)[C@@H](OC(=O)[C@@]13CCC(C)(C(=O)O1)C3(C)C)[C@@H](OC(=O)[C@@]13CCC(C)(C(=O)O1)C3(C)C)C(C)(C)O2`, the fold change (FC) worked out at 1390 in data set [1] and 20 in data set [6]. The compound also showed an IC50 in data set [2] of over 10000 nM. The EC50 in data set [3] was 150 nM.

As to `CCc1cc(=O)c2ccc3c(c2o1)[C@@H](OC(=O)[C@@]12CCC(C)(C(=O)O1)C2(C)C)[C@@H](OC(=O)[C@@]12CCC(C)(C(=O)O1)C2(C)C)C(C)(C)O3`, the fold change (FC) in data set [1] came out at 132. Besides, the IC50 in data set [2] was over 10000 nM. For the same compound, the EC50 in data set [3] turned out to be 70 nM.

As to `CCc1cc(=O)c2c(C)cc3c(c2o1)[C@@H](OC(=O)[C@@]12CCC(C)(C(=O)O1)C2(C)C)[C@@H](OC(=O)[C@@]12CCC(C)(C(=O)O1)C2(C)C)C(C)(C)O3`, the fold change (FC) in data set [1] turned out to be 677. In addition, the “inhibition (INH)” value in data set [7] is “Active”. For the same compound, in data set [2], the IC50 was over 10000 nM. For the same compound, the EC50 in data set [3] amounted to 100 nM.

In the case of `COc1ccc(CCN(C)CCCC(C#N)(c2ccc(OC)c(OC)c2)C(C)C)cc1OC` (stereo unspecified), the fold change (FC) in data set [1] turned out to be 60.

Consider `COc1cc2c(c3oc4c(F)cccc4c(=O)c13)[C@@H](OC(=O)[C@@]13CCC(C)(C(=O)O1)C3(C)C)[C@@H](OC(=O)[C@@]13CCC(C)(C(=O)O1)C3(C)C)C(C)(C)O2`, for which, in data set [1], the fold change (FC) stood at 880. In addition, in data set [2], the IC50 was over 10000 nM. For the same compound, the EC50 in data set [3] amounted to 230 nM.

As to `COc1cc2c(c3oc4cc(C)ccc4c(=O)c13)[C@@H](OC(=O)[C@@]13CCC(C)(C(=O)O1)C3(C)C)[C@@H](OC(=O)[C@@]13CCC(C)(C(=O)O1)C3(C)C)C(C)(C)O2`, the fold change (FC) in data set [1] is 352. For the same compound, the IC50 in data set [2] was over 10000 nM. In data set [3], the EC50 amounted to 95 nM.

For the compound `CC1(C)Oc2ccc3c(=O)c4ccccc4oc3c2[C@@H](OC(=O)[C@@]23CCC(C)(C(=O)O2)C3(C)C)[C@H]1OC(=O)[C@@]12CCC(C)(C(=O)O1)C2(C)C`, the fold change (FC) in data set [1] amounted to 1260; in data set [6], 20. In data set [2], this compound yielded an IC50 of over 10000 nM. Moreover, in data set [3], the EC50 came to 308 nM.

As for `COc1cc2c(c3oc4cc(Br)ccc4c(=O)c13)[C@@H](OC(=O)[C@@]13CCC(C)(C(=O)O1)C3(C)C)[C@@H](OC(=O)[C@@]13CCC(C)(C(=O)O1)C3(C)C)C(C)(C)O2`, the fold change (FC) in data set [1] was found to be 264. In data set [2], this compound registered an IC50 of over 10000 nM.

With `COc1c(Br)c2c(c3oc4ccccc4c(=O)c13)[C@@H](OC(=O)[C@@]13CCC(C)(C(=O)O1)C3(C)C)[C@@H](OC(=O)[C@@]13CCC(C)(C(=O)O1)C3(C)C)C(C)(C)O2`, the fold change (FC) in data set [1] worked out at 1650; in data set [6], 20. Moreover, the IC50 in data set [2] was over 10000 nM.

Regarding `COc1cc2c(c3oc4ccc(F)cc4c(=O)c13)[C@@H](OC(=O)[C@@]13CCC(C)(C(=O)O1)C3(C)C)[C@@H](OC(=O)[C@@]13CCC(C)(C(=O)O1)C3(C)C)C(C)(C)O2`, the fold change (FC) in data set [1] was determined as 1150; in data set [6], 20. This compound also came in with an IC50 in data set [2] of over 10000 nM. In addition, the EC50 in data set [3] was determined as 100 nM.

For the compound `COc1cccc2c(=O)c3c(OC)cc4c(c3oc12)[C@@H](OC(=O)[C@@]12CCC(C)(C(=O)O1)C2(C)C)[C@@H](OC(=O)[C@@]12CCC(C)(C(=O)O1)C2(C)C)C(C)(C)O4`, the fold change (FC) is 1020 in data set [1] and 20 in data set [6]. For the same compound, the IC50 in data set [2] was over 10000 nM.

On to `COc1cc2c(c3oc4ccccc4c(=O)c13)[C@@H](OC(=O)[C@@]13CCC(C)(C(=O)O1)C3(C)C)[C@@H](OC(=O)[C@@]13CCC(C)(C(=O)O1)C3(C)C)C(C)(C)O2`, for which, in data set [1], the fold change (FC) was found to be 776. Further, the “inhibition (INH)” value in data set [7] is on record as “Active”. The IC50 in data set [2] was over 10000 nM. The EC50 in data set [3] is 63 nM.

For `Cc1cc(=O)c2c(C)cc3c(c2o1)[C@@H](OC(=O)[C@@]12CCC(C)(C(=O)O1)C2(C)C)[C@@H](OC(=O)[C@@]12CCC(C)(C(=O)O1)C2(C)C)C(C)(C)O3`, the results for the fold change (FC) in data set [1] and in data set [6] were 910 and 20, respectively. In data set [7], the “inhibition (INH)” value is listed as “Active”. The compound further came in with an IC50 in data set [2] of over 10000 nM. Besides, the half-maximal effective concentration (EC50) in data set [3] was 36 nM.

Turning to `COc1cc(C)c2c(=O)c3c(OC)cc4c(c3oc2c1)[C@@H](OC(=O)[C@@]12CCC(C)(C(=O)O1)C2(C)C)[C@@H](OC(=O)[C@@]12CCC(C)(C(=O)O1)C2(C)C)C(C)(C)O4`, the fold change (FC) in data set [1] was 518. The compound also yielded an IC50 in data set [2] of over 10000 nM. In data set [3], the EC50 came to 140 nM.

Consider `COc1ccc2c(=O)c3c(OC)cc4c(c3oc2c1)[C@@H](OC(=O)[C@@]12CCC(C)(C(=O)O1)C2(C)C)[C@@H](OC(=O)[C@@]12CCC(C)(C(=O)O1)C2(C)C)C(C)(C)O4`, for which the fold change (FC) in data set [1] was 98. This compound also yielded an IC50 in data set [2] of over 10000 nM. For the same compound, in data set [3], the EC50 is 362 nM.

Turning to `COc1cc2c(c3oc4c(C)cccc4c(=O)c13)[C@@H](OC(=O)[C@@]13CCC(C)(C(=O)O1)C3(C)C)[C@@H](OC(=O)[C@@]13CCC(C)(C(=O)O1)C3(C)C)C(C)(C)O2`, the fold change (FC) was determined as 1100 in data set [1] and 20 in data set [6]. In addition, the IC50 in data set [2] was over 10000 nM. Further, the EC50 in data set [3] stood at 1520 nM.

One may read the IC50 as the concentration that inhibits the measured activity by half. Lower therefore signals higher potency. By EC50 is commonly meant the concentration at which the effect is half-maximal. For orientation: GI50 means the concentration at which growth is held to half of that of the control. Low values mean greater sensitivity of the cells, high ones lower sensitivity of the cells.
